Values after ≈ are worked out from the molar mass of the structure shown.
Experiments:
Format in all cases: functional
PRK [1] = assay: Concentration required to reduce Herpes simplex virus type 1 induced cytopathogenicity in primary rabbit kidney (PRK) cell cultures; details: Human alphaherpesvirus 1, PRK; read-out: ID50 (the source's name)
L1210 [2] = assay: Concentration required to reduce leukemia L1210 cell growth […]; details: Mus musculus, read-out: ID50 (the source's name)
PRK [3] = assay: Concentration required to reduce Herpes simplex virus type 2 induced cytopathogenicity in primary rabbit kidney (PRK) cell cultures; details: Human alphaherpesvirus 2, PRK; read-out: ID50 (the source's name)
PRK [4] = assay: Inhibitory activity against incorporation of deoxy-[methyl.3H-]-thymidine (dThd) into the DNA of uninfected primary rabbit kidney (PRK) cell cultures; details: Oryctolagus cuniculus, read-out: ID50 (the source's name)
In short: (§1)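 Uninfected primary rabbit kidney cells were used as a cytotoxicity measure. Incorporation of [methyl-3H]dThd or [1',2'-3H]dUrd into cellular DNA was followed with compound present.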

PRK [5] = assay: Inhibitory activity against incorporation of deoxy-[1',2'-3H]uridine (dUrd) into the DNA of uninfected primary rabbit kidney (PRK) cell cultures; details: Oryctolagus cuniculus, read-out: ID50 (the source's name); in short: as §1
L1210 [6] = assay: Inhibitory activity against incorporation of deoxy-[methyl.3H-]-thymidine (dThd) into the DNA of murine leukemia L1210 cell cultures; details: Mus musculus, read-out: ID50 (the source's name)
PRK [7] = assay: Concentration required to reduce Vaccinia virus induced cytopathogenicity in primary rabbit kidney (PRK) cell cultures; details: Orthopoxvirus vaccinia, read-out: ID50 (the source's name)

Compound | IC50 (PRK [1]) [µg/mL] | IC50 (L1210 [2]) [µg/mL] | IC50 (PRK [3]) [µg/mL] | IC50 (PRK [4]) [µg/mL] | IC50 (PRK [5]) [µg/mL] | IC50 (L1210 [6]) [µg/mL] | IC50 (PRK [7]) [µg/mL]
CC#Cc1cn(C2O[C@H](CO)[C@@H](O)[C@@H]2O)c(=O)[nH]c1=O (some centres not stated) | 20 (≈ 70.9 µM) | 36 (≈ 128 µM) | 50 (≈ 177 µM) | 92 (≈ 326 µM) | > 100 | > 1000 | 200 (≈ 709 µM)
O=c1[nH]c(=O)n([C@H]2C[C@H](O)[C@@H](CO)O2)cc1C#CCCO | 18 (≈ 60.8 µM) | > 1000 | 47 (≈ 159 µM) | 73 (≈ 246 µM) | 13 (≈ 43.9 µM) | – | 10 (≈ 33.8 µM)
CC(C)(C)C#Cc1cn(C2O[C@H](CO)[C@@H](O)[C@H]2O)c(=O)[nH]c1=O (some centres not stated) | > 400 | – | > 400 | > 400 | > 400 | > 1000 | > 400
O=c1[nH]c(=O)n([C@H]2C[C@H](O)[C@@H](CO)O2)cc1I [IDOXURIDINE] | 0.15 (≈ 0.424 µM) | 61 (≈ 172 µM) | 0.3 (≈ 0.847 µM) | 1.5 (≈ 4.24 µM) | 0.12 (≈ 0.339 µM) | – | 0.2 (≈ 0.565 µM)
CCCCCC#Cc1cn([C@H]2C[C@H](O)[C@@H](CO)O2)c(=O)[nH]c1=O | > 400 | 219 (≈ 679 µM) | > 400 | 9 (≈ 27.9 µM) | 33 (≈ 102 µM) | 45 (≈ 140 µM) | 70 (≈ 217 µM)
CCCCC#Cc1cn([C@H]2C[C@H](O)[C@@H](CO)O2)c(=O)[nH]c1=O | 108 (≈ 350 µM) | 1000 (≈ 3240 µM) | 350 (≈ 1140 µM) | 45 (≈ 146 µM) | 59 (≈ 191 µM) | 47 (≈ 152 µM) | 45 (≈ 146 µM)
Cc1ccc(S(=O)(=O)OCCC#Cc2cn([C@H]3C[C@H](O)[C@@H](CO)O3)c(=O)[nH]c2=O)cc1 | 33 (≈ 73.3 µM) | > 200 | 63 (≈ 140 µM) | 13 (≈ 28.9 µM) | 44 (≈ 97.7 µM) | 112 (≈ 249 µM) | 10 (≈ 22.2 µM)
CCC#Cc1cn(C2O[C@H](CO)[C@@H](O)[C@@H]2O)c(=O)[nH]c1=O (some centres not stated) | 200 (≈ 675 µM) | > 1000 | > 400 | 120 (≈ 405 µM) | 215 (≈ 726 µM) | > 1000 | > 400
CC(C)(C)C#Cc1cn([C@H]2C[C@H](O)[C@@H](CO)O2)c(=O)[nH]c1=O | 4 (≈ 13 µM) | 287 (≈ 931 µM) | 19 (≈ 61.6 µM) | 6 (≈ 19.5 µM) | 2 (≈ 6.49 µM) | – | 7 (≈ 22.7 µM)
CCCC/C=C\c1cn([C@H]2C[C@H](O)[C@@H](CO)O2)c(=O)[nH]c1=O | > 400 | 361 (≈ 1160 µM) | > 200 | 5 (≈ 16.1 µM) | 34 (≈ 110 µM) | 39 (≈ 126 µM) | > 400
O=c1[nH]c(=O)n([C@H]2C[C@H](O)[C@@H](CO)O2)cc1C#CCCCO | > 400 | 280 (≈ 902 µM) | > 400 | > 200 | > 156 | – | 125 (≈ 403 µM)
CCCC#Cc1cn([C@H]2C[C@H](O)[C@@H](CO)O2)c(=O)[nH]c1=O | 4 (≈ 13.6 µM) | > 1000 | 90 (≈ 306 µM) | 9 (≈ 30.6 µM) | 3 (≈ 10.2 µM) | – | 7 (≈ 23.8 µM)
CCC#Cc1cn([C@H]2C[C@H](O)[C@@H](CO)O2)c(=O)[nH]c1=O | 4 (≈ 14.3 µM) | > 1000 | 32 (≈ 114 µM) | 13 (≈ 46.4 µM) | 2 (≈ 7.14 µM) | – | 7 (≈ 25 µM)
CC#Cc1cn([C@H]2C[C@H](O)[C@@H](CO)O2)c(=O)[nH]c1=O | 0.3 (≈ 1.13 µM) | 164 (≈ 616 µM) | 0.7 (≈ 2.63 µM) | 3 (≈ 11.3 µM) | 0.7 (≈ 2.63 µM) | – | 0.4 (≈ 1.5 µM)
CCCCCCc1cn([C@H]2C[C@H](O)[C@@H](CO)O2)c(=O)[nH]c1=O | 400 (≈ 1280 µM) | 301 (≈ 964 µM) | 350 (≈ 1120 µM) | 7 (≈ 22.4 µM) | 52 (≈ 166 µM) | – | 300 (≈ 960 µM)
O=c1[nH]c(=O)n([C@H]2C[C@H](O)[C@@H](CO)O2)cc1C#CCO | 36 (≈ 128 µM) | > 1000 | 37 (≈ 131 µM) | 68 (≈ 241 µM) | 8 (≈ 28.3 µM) | – | 10 (≈ 35.4 µM)
COCC#Cc1cn([C@H]2C[C@H](O)[C@@H](CO)O2)c(=O)[nH]c1=O | 1 (≈ 3.38 µM) | 254 (≈ 857 µM) | 2 (≈ 6.75 µM) | 16 (≈ 54 µM) | 2 (≈ 6.75 µM) | – | 2 (≈ 6.75 µM)
O=c1[nH]c(=O)n([C@H]2C[C@H](O)[C@@H](CO)O2)cc1/C=C/Br [BRIVUDINE] | 0.007 (≈ 0.021 µM) | 0.001 (≈ 0.003 µM) | 2.5 (≈ 7.5 µM) | 90 (≈ 270 µM) | 25 (≈ 75 µM) | – | 5 (≈ 15 µM)
C#Cc1cn([C@H]2C[C@H](O)[C@@H](CO)O2)c(=O)[nH]c1=O | 0.5 (≈ 1.98 µM) | 0.09 (≈ 0.357 µM) | 1 (≈ 3.96 µM) | 3 (≈ 11.9 µM) | 0.05 (≈ 0.198 µM) | – | 0.1 (≈ 0.396 µM)
O=c1[nH]c(=O)n([C@H]2C[C@H](O)[C@@H](CO)O2)cc1C#Cc1ccccc1 | > 400 | 494 (≈ 1500 µM) | > 400 | 23 (≈ 70.1 µM) | 77 (≈ 235 µM) | 120 (≈ 365 µM) | > 400

From ChEMBL document CHEMBL1122479, “Nucleic acid related compounds. 40. Synthesis and biological activities of 5-alkynyluracil nucleosides” (1983)
